In brackets after ≈: the same amount, converted by molar mass.
Columns and labels:
Assay type in all cases: functional
[1] = tested on: Escherichia coli; experiment: Antibacterial activity against quinolone-resistant Escherichia coli TOP10-3963 transformant harboring qnrS1 gene by Etest method
In short: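 The transformant was made by extracting plasmid DNA from strain 3963 and transforming competent E. coli TOP10. Transformants were selected on LB agar containing 0.06 μg/ml ciprofloxacin and carried both qnrS1 and blaTEM-1.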

[2] = tested on: Escherichia coli; experiment: Antibacterial activity against Escherichia coli 3963 by Etest method
In short: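 Strain 3963 is an E. coli poultry isolate of phylogenetic group D and multilocus sequence type 398. It was picked from 73 poultry isolates with ciprofloxacin MICs of ≥0.125 μg/ml. Resistance categories were assigned by published interpretive criteria.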

[3] = tested on: Escherichia coli; experiment: Antibacterial activity against Escherichia coli TOP10 by Etest method

SMILES	MIC [1]	MIC [2]	MIC [3]
CC1(C)S[C@@H]2[C@H](NC(=O)[C@H](N)c3ccccc3)C(=O)N2[C@H]1C(=O)O [AMPICILLIN]	≥ 256 µg/mL	≥ 256 µg/mL	6 µg/mL (≈ 17.2 µM)
CO/N=C(\C(=O)N[C@@H]1C(=O)N2C(C(=O)O)=C(COC(C)=O)CS[C@H]12)c1csc(N)n1 [CEFOTAXIME]	0.064 µg/mL (≈ 0.141 µM)	0.047 µg/mL (≈ 0.103 µM)	0.064 µg/mL (≈ 0.141 µM)
CO/N=C(\C(=O)N[C@@H]1C(=O)N2C(C(=O)O)=C(CSc3nc(=O)c(O)nn3C)CS[C@H]12)c1csc(N)n1 [CEFTRIAXONE]	0.094 µg/mL (≈ 0.169 µM)	0.032 µg/mL (≈ 0.0577 µM)	0.064 µg/mL (≈ 0.115 µM)
O=C(O)c1cn(C2CC2)c2cc(N3CCNCC3)c(F)cc2c1=O [CIPROFLOXACIN]		0.38 µg/mL (≈ 1.15 µM)	
CCN1CCN(c2cc3c(cc2F)c(=O)c(C(=O)O)cn3C2CC2)CC1 [ENROFLOXACIN]	0.5 µg/mL (≈ 1.39 µM)	2 µg/mL (≈ 5.56 µM)	0.08 µg/mL (≈ 0.223 µM)
C[C@H]1COc2c(N3CCN(C)CC3)c(F)cc3c(=O)c(C(=O)O)cn1c23.C[C@H]1COc2c(N3CCN(C)CC3)c(F)cc3c(=O)c(C(=O)O)cn1c23.O [LEVOFLOXACIN]	0.25 µg/mL		0.006 µg/mL
CCn1cc(C(=O)O)c(=O)c2ccc(C)nc21 [NALIDIXIC ACID]	6 µg/mL (≈ 25.8 µM)	16 µg/mL (≈ 68.9 µM)	2 µg/mL (≈ 8.61 µM)
